The source of these data is ChEMBL document CHEMBL1134767, “Structural basis of binding of high-affinity ligands to protein kinase C: prediction of the binding modes through a new molecular dynamics method and evaluation by site-directed mutagenesis” (J Med Chem, 2001).

Experiment [1] has as its target Protein kinase C delta type (Mus musculus, UniProt P28867, P241G). The experiment can be described thus: Displacement of [3H]-PDBu from protein kinase C delta C1b domain mutant (P11G). A digest of the protocol: (§1)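 PKCδ C1b domain, wild type or sequence-confirmed point mutant, expressed as a GST-fusion protein in E. coli and used purified or as total lysate. Incubated 5 min at 18 °C with [3H]PDBu, […] phosphatidylserine, 1 mM EGTA and varied unlabeled ligand. Protein was precipitated with 35% poly(ethylene glycol) and centrifuged, and supernatant and pellet radioactivity counted. Ki was calculated from final ligand concentrations.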
Background: Displacement assays read how much labelled ligand stays bound in the presence of the test substance.

Experiment [2] has as its target Protein kinase C delta type (Mus musculus, UniProt P28867, L250G). Put plainly: Displacement of [3H]PDBu from protein kinase C delta C1b domain mutant (L20G). A digest of the protocol: as §1
The target of experiment [3] is Protein kinase C delta type (Mus musculus, UniProt P28867, T242G). Put plainly: Displacement of [3H]PDBu from protein kinase C delta C1b domain mutant (T12G). A digest of the protocol: as §1
The target of experiment [4] is Protein kinase C delta type (Mus musculus, UniProt P28867, Q257V). The experiment can be described thus: Displacement of [3H]PDBu from protein kinase C delta C1b domain mutant (Q27V). A digest of the protocol:
as §1

In experiment [5] the target is Protein kinase C delta type (Mus musculus, UniProt P28867, T8G). The experiment can be described thus: Displacement of [3H]PDBu from protein kinase C delta C1b domain mutant (T8G). A digest of the protocol:
as §1

The target in experiment [6] is Protein kinase C delta type (Mus musculus, UniProt P28867, F243G). Put plainly: Displacement of [3H]PDBu from protein kinase C delta C1b domain mutant (F13G). A digest of the protocol: as §1
Experiment [7] addresses Protein kinase C delta type (Mus musculus, UniProt P28867, W252G). Put plainly: Displacement of [3H]PDBu from protein kinase C delta C1b domain mutant (W22G).
Experiment [8] has as its target Protein kinase C delta type (Mus musculus, UniProt P28867). The experiment can be described thus: Displacement of [3H]PDBu from protein kinase C delta C1b domain (Wild type). A digest of the protocol: as §1

Sequence of Protein kinase C delta type (Mus musculus, UniProt P28867, Q257V) (P28867 whole entry Q257V, the tested form may be a part): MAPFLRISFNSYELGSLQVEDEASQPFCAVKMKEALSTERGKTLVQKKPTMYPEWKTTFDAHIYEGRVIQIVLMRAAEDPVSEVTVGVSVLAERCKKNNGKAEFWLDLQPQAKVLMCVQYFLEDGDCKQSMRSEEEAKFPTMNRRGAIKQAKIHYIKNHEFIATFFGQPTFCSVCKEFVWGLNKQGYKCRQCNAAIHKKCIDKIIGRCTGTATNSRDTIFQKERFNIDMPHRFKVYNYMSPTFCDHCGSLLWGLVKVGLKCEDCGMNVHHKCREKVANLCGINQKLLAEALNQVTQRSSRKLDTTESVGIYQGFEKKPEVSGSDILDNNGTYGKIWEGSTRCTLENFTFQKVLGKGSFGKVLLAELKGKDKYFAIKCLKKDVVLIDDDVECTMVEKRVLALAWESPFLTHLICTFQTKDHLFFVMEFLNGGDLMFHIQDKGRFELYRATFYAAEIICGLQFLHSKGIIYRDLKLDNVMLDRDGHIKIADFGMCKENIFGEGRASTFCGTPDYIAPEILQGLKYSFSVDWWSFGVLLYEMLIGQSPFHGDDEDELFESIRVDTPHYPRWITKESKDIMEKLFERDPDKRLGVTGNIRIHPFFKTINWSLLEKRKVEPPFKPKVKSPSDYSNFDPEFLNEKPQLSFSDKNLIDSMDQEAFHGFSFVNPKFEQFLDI
Sequence of Protein kinase C delta type (Mus musculus, UniProt P28867, L250G) (P28867 whole entry L250G, the tested form may be a part): as the sequence (P28867 whole entry Q257V, the tested form may be a part) above, with L250G, V257Q counted along it
Sequence of Protein kinase C delta type (Mus musculus, UniProt P28867, T8G) (P28867 whole entry, looked up, stated change not applied, the tested form may be a part): as the sequence (P28867 whole entry Q257V, the tested form may be a part) above, with V257Q counted along it
Sequence of Protein kinase C delta type (Mus musculus, UniProt P28867) (P28867 whole entry, the tested form may be a part): as the sequence (P28867 whole entry Q257V, the tested form may be a part) above, with V257Q counted along it
Sequence of Protein kinase C delta type (Mus musculus, UniProt P28867, T242G) (P28867 whole entry T242G, the tested form may be a part): as the sequence (P28867 whole entry Q257V, the tested form may be a part) above, with T242G, V257Q counted along it
Sequence of Protein kinase C delta type (Mus musculus, UniProt P28867, P241G) (P28867 whole entry P241G, the tested form may be a part): as the sequence (P28867 whole entry Q257V, the tested form may be a part) above, with P241G, V257Q counted along it
Sequence of Protein kinase C delta type (Mus musculus, UniProt P28867, F243G) (P28867 whole entry F243G, the tested form may be a part): as the sequence (P28867 whole entry Q257V, the tested form may be a part) above, with F243G, V257Q counted along it
Sequence of Protein kinase C delta type (Mus musculus, UniProt P28867, W252G) (P28867 whole entry W252G, the tested form may be a part): as the sequence (P28867 whole entry Q257V, the tested form may be a part) above, with W252G, V257Q counted along it

For `CC(C)[C@H]1C(=O)N[C@H](CO)Cc2c[nH]c3cccc(c23)N1C` [INDOLACTUM], the Ki (in general, the dissociation constant of the complex between target and ligand, obtained from inhibition or displacement) in experiment [1] is 7080 nM; in experiment [2], 66.2 nM; in experiment [3] it was 25.3 nM; in experiment [4], 1100 nM; in experiment [5], 658 nM; in experiment [6], 10.9 nM.
Turning to `CCCC(=O)O[C@@H]1[C@@H](C)[C@@]2(O)[C@@H](C=C(CO)C[C@]3(O)C(=O)C(C)=C[C@@H]23)[C@@H]2C(C)(C)[C@]12OC(=O)CCC`, the Ki in experiment [7] is 25 nM; in experiment [1], 210 nM; in experiment [2], 6.59 nM; in experiment [3], 1.24 nM; in experiment [8] it was 0.351 nM; in experiment [4], 14.2 nM. The Ki in experiment [5] turned out to be 18.4 nM; in experiment [6], 0.82 nM.
For the compound `C=C(C)[C@@]12OC3(c4ccccc4)O[C@@H]1[C@@H]1C4O[C@]4(CO)[C@@H](O)[C@]4(O)C(=O)C(C)=C[C@H]4[C@@]1(O3)[C@H](C)[C@H]2OC(=O)/C=C/c1ccccc1` (stereo partly drawn) [THYMELEATOXIN], the inhibitory constant (Ki) in experiment [1] was 417 nM; in experiment [2], 11.3 nM; in experiment [3], 19.1 nM; in experiment [8], 2.71 nM; in experiment [4], 47.1 nM; in experiment [5], 86.6 nM. In addition, the Ki in experiment [6] was 7.8 nM.
On to `CC1=CC23C(=O)[C@@H](C=C(CO)[C@@H](O)[C@]2(O)[C@H]1OC(=O)c1ccccc1)[C@H]1[C@@H](C[C@H]3C)C1(C)C`, for which the Ki in experiment [1] came out at 10.8 nM; in experiment [2] it was 1.08 nM; in experiment [3], 0.72 nM; in experiment [8], 0.13 nM; in experiment [4], 1.41 nM; in experiment [5], 3.14 nM. In experiment [6], this compound registered an inhibition constant (Ki) of 0.15 nM.
